Tests used:
[1] = Cytotoxicity against Hepatocyte cells assessed as cell viability by MTT assay; assay type: cell-based; conditions: hepatocytes; read-out: TC50 (the source's name)
In short: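 MTT assay in mouse hepatocyte cultures prepared as for infection. Drugs at eight concentrations from 6.4 x 10–3 to 100 µM, triplicate wells. MTT 0.5 mg/ml (final) added for 4 h at 37°C, cells taken up in ethanol/DMSO 50/50, absorbance 550 nm with 620 nm reference. Viability expressed as percent of drug-free controls; TC50 by linear regression.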

Plasmodium yoelii yoelii = experiment: Antimicrobial activity against Plasmodium yoelii 265 liver infected in mammalian hepatocytes after 48 hrs; assay type: functional, organism-based; conditions: Plasmodium yoelii, 265, Hepatocyte
[2] = Selectivity index, ratio of TC50 for hepatocytes to IC50 for Plasmodium yoelii; parameters: species or system Hepatocyte
In short: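 SI calculated as hepatocyte TC50 (MTT, mouse hepatocytes) divided by liver-stage IC50 against P. yoelii yoelii, both measured in this work.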

Plasmodium falciparum = experiment: Antimicrobial activity against Plasmodium falciparum NF54 schizonts in mammalian hepatocytes after 96 hrs; assay type: functional, organism-based; conditions: NF54, Hepatocyte
In short: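 Primary hepatocytes isolated by collagenase perfusion, 10^5 cells per chamber-slide well, held 24 h at 37°C, 4% CO2, then infected with 9 x 10^4 NF54 sporozoites dissected from salivary glands of infected Anopheles stephensi. Drugs added at infection to duplicate cultures, seven concentrations from 1 x 10^-6 to 30 µM, renewed daily. Methanol-fixed; HSPi72 serum with FITC anti-mouse IgG; schizonts counted; IC50 by linear regression.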

| Structure (SMILES) | CC50 [1] | IC50 (Plasmodium yoelii yoelii) | Selectivity Index [2] | IC50 (Plasmodium falciparum) |
| --- | --- | --- | --- | --- |
| CC[C@H](C)[C@H](NC(=O)[C@H]([C@@H](C)CC)N(C)C(C)=O)C(=O)N[C@H](C(=O)N[C@@H](CC(C)C)C(=O)[C@@]1(C)CO1)[C@@H](C)O [EPOXOMYCIN] | 47.3 µM | 3950 nM | 11.97 |  |
| COc1cc(NC(C)CCCN)c2ncccc2c1 (stereo unspecified) [PRIMAQUINE] | 12.5 µM |  |  |  |
| CCN(CC)CCCC(C)Nc1c2ccc(Cl)cc2nc2ccc(OC)cc12 (stereo unspecified) [QUINACRINE] | > 11.6 µM | 30000 nM | >0.38 |  |
| CC(CCc1ccc(O)cc1)NCCc1ccc(O)c(O)c1 (stereo unspecified) [DOBUTAMINE] | > 100 µM | 3.7 nM | >27000 |  |
| CC(N)C12CC3CC(CC(C3)C1)C2 (stereo unspecified) [RIMANTADINE] | > 100 µM | 35.6 nM | >3.33 |  |
| CO[C@@H]1C[C@@H](C[C@H]2CC[C@H](C)[C@H]([C@@H](C)C(=O)O)O2)O[C@]2(O[C@](C)([C@H]3CC[C@@](C)([C@@H]4O[C@@H]([C@H]5O[C@@](O)(CO)[C@H](C)C[C@@H]5C)C[C@@H]4C)O3)C[C@H]2C)[C@@H]1C [NIGERICIN] | 13.2 µM | < 0.001 nM | >13200000 | < 1 pM |
| CC[C@]1(O)C[C@@H]2CN(CCc3c([nH]c4ccccc34)[C@@](C(=O)OC)(c3cc4c(cc3OC)N(C)[C@H]3[C@@](O)(C(=O)OC)[C@H](OC(C)=O)[C@]5(CC)C=CCN6CC[C@]43[C@@H]65)C2)C1 [VINBLASTINE] | 54.5 µM | 7950 nM | 6.85 |  |
| COCC(=O)O[C@]1(CCN(C)CCCc2nc3ccccc3[nH]2)CCc2cc(F)ccc2[C@@H]1C(C)C [MIBEFRADIL] | 67.9 µM | 0.873 nM | 77000 |  |
| CCOC(=O)NC(=S)Nc1ccccc1NC(=S)NC(=O)OCC [THIOPHANATE] | > 100 µM | 30000 nM | >3.33 |  |
| CC(C)Nc1cccnc1N1CCN(C(=O)c2cc3cc(NS(C)(=O)=O)ccc3[nH]2)CC1 [DELAVIRDINE] | > 100 µM | 0.846 nM | >118000 |  |
| COC(=O)Nc1nc2cc(Sc3ccccc3)ccc2[nH]1 [FENBENDAZOLE] | > 100 µM | 30000 nM | >3.33 |  |
| CC(C)(C)NC(=O)[C@@H]1CN(Cc2cccnc2)CCN1C[C@@H](O)C[C@@H](Cc1ccccc1)C(=O)N[C@H]1c2ccccc2C[C@H]1O | 8.77 µM | 5000 nM |  |  |
| CC[C@@]1([C@@H]2O[C@@H]([C@H]3O[C@@](O)(CO)[C@H](C)C[C@@H]3C)C[C@@H]2C)CC[C@H]([C@]2(C)CC[C@]3(C[C@H](O)[C@@H](C)[C@@H]([C@@H](C)[C@@H](OC)[C@H](C)C(=O)O)O3)O2)O1 [MONENSIN] | > 32 µM | < 0.001 nM | >32000000 | < 1 pM |
| CC(Cc1ccc(O)c(O)c1)C(C)Cc1ccc(O)c(O)c1 (stereo unspecified) [NORDIHYDROGUAIARETIC ACID] | > 100 µM | 30000 nM | >3.33 |  |
| Clc1ccc(COC(Cn2ccnc2)c2ccc(Cl)cc2Cl)c(Cl)c1 (stereo unspecified) [MICONAZOLE] | 70.4 µM | 2.03 nM | 34700 |  |
| O=C1C(O)=C([C@H]2CC[C@H](c3ccc(Cl)cc3)CC2)C(=O)c2ccccc21 [ATOVAQUONE] | 16.5 µM | 57 nM | 289 |  |
| CC(C)c1nc(CN(C)C(=O)N[C@H](C(=O)N[C@@H](Cc2ccccc2)C[C@H](O)[C@H](Cc2ccccc2)NC(=O)OCc2cncs2)C(C)C)cs1 [RITONAVIR] |  | 34.2 nM |  |  |
| C=CC(C)(C)c1cc(/C=C/C(=O)c2ccc(O)cc2)c(OC)cc1O [LICOAGROCHACONE A] | 63.4 µM | 0.927 nM | 68300 |  |
